ABCB6 inh 2: ABCB6 transporter inhibitors, primary screen, K562-ABCB6 cells, flow cytometry, MLPCN library; ATP-binding cassette sub-family B member 6 (Homo sapiens), Q9NP58; K562-ABCB6 porphyrin accumulation, 1 h; stronger effect = lower value; fluorescence ratio to DMSO, % at 10 µM; 360,000 compounds, 0.19% hits; AID 602162, 2011;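 active = fluorescence ratio to DMSO below 75%, the collection mean minus 3 SD; inconclusive = too few cells collected in the well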;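 also: signal is porphyrin accumulated inside mitochondria; 100% equals median channel fluorescence of DMSO control wells; lower ratio means ABCB6 inhibition with less porphyrin fluorescence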
Arrestin-AP2 inh: inhibitors of beta-arrestin/AP2 binding, primary screen, biochemical, GPCR trafficking, flow cytometry; FITC-arrestin peptide / GST-AP2 beads; AP2 beta2 appendage carries R879A mutation; inhibition, % at 10 µM; beta-arrestin 1 C-terminal peptide binding to AP2 beta2-adaptin appendage (human); 340,000 compounds, 0.31% hits;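 active = inhibition above a set limit, near 3 SD of compounds lacking own fluorescence, cut at about 54% in these data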;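 also: plate controls were DMSO wells for no effect and 5 µM unlabelled arrestin peptide for full effect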
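Material – GST-tagged AP2 beta2-adaptin appendage (R879A) on 4 µm glutathione beads · Probe or stimulus – fluorescein-tagged arrestin peptide at 50 nM final · Timing – 12 min plus 1 h, RT · Detection – bead flow cytometry, FITC channel · Read-out basis – inhibition as reduced fluorescein signal on beads, percent · Medium – PBS plus Tween 20 (0.05%) and BSA (0.1%)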
NRP1-CendR mod: modulators of CendR peptide binding to NRP-1, primary screen, biochemical, fluorescence polarization, uHTS; Neuropilin-1 (Homo sapiens), O14786; inhibition, % at 25 µM; 360,000 compounds, 0.85% hits; FAM-RPARPAR peptide binding to NRP-1;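 active = inhibition or corrected inhibition above about 18%, plus a signal ratio from 0.5 to 1.5, limit read from the data, passing the limit was not always enough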
Target sequence (O14786 whole entry, looked up): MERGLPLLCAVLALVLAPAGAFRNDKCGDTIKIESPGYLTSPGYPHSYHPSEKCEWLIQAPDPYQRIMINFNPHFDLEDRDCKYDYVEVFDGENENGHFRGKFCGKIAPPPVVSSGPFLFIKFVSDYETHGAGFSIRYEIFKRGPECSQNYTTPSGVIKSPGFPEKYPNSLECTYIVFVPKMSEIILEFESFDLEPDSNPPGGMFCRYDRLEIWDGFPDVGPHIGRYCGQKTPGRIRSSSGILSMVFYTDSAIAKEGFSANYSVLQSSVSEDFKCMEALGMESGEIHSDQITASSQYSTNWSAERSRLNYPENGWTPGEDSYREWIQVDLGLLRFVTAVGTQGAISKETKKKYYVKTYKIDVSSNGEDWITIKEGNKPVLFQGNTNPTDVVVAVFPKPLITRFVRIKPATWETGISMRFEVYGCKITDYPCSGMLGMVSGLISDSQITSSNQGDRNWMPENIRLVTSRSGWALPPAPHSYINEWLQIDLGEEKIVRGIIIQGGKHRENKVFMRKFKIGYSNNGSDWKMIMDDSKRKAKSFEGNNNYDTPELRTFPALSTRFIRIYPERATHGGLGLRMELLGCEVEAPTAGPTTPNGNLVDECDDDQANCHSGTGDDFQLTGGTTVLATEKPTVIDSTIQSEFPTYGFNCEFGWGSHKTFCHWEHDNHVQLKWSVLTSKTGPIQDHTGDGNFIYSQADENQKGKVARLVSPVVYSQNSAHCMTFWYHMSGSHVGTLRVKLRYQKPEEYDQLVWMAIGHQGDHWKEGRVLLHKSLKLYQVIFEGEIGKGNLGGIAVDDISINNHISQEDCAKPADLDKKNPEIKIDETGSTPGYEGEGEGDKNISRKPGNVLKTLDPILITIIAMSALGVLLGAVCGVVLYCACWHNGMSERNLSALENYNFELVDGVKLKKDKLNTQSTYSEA
ATG4B inhibitor: ATG4B protease inhibitors, primary screen, biochemical, fluorescence, uHTS. ATG4B cleavage of LC3-PLA2, NBD-HPC fluorescence, 1 h. inhibition, % at 8.33 µM. 340,000 compounds, 0.51% hits; in the data active = inhibition above about 40%
Myeloid diff MLP: induction of myeloid progenitor differentiation, primary screen, cell-based, flow cytometry, MLPCN library; 360,000 compounds, 1% hits; ER-HoxA9 myeloid progenitors, lysozyme-GFP differentiation; AID 624256, 2012; calls only at 10 µM;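 active = normalized GFP-positive differentiation at or above the plate's own cutoff, the solvent-only control mean plus 3 SD; inconclusive = no clear call, values can overlap the other calls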;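 also: cells exposed to compound for four days before flow analysis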
Granule exo inh: LAMP-1 surface exposure blockers, TALL-104 cells – cell-based, flow cytometry, MLPCN library, primary screen | TALL-104 LAMP-1 surface exposure; cells stimulated with thapsigargin and PMA | inhibition, % at 10 µM | 360,000 compounds, 0.66% hits | AID 651702, 2012;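 active = inhibition above about 55%, limit read from the data; inconclusive = no clear call, values can overlap the other calls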
Starred values were filed as active, the others as inactive; i = inactive; ? = inconclusive; · = no result given; + = active, no number. In the library only some 3.3% were active in any assay of this set; here they are far more common.

SMILES	ABCB6 inh 2	Arrestin-AP2 inh	NRP1-CendR mod	ATG4B inhibitor	Myeloid diff MLP	Granule exo inh
COc1ccc(-c2nc(=S)[nH][nH]2)cc1	102	4	-4	2	i	56*
CCOc1cc(N2CCOCC2)c(OCC)cc1NC(=O)CN1C(=O)NC2(CCCCC2C)C1=O (stereo unspecified)	97	-3	3	-14	i	-1
CN1CCN(C(=O)/C=C/c2cccc(Cl)c2)CC1	96	-12	25*	-7	i	0
O=C(CSc1nc2ccccc2[nH]1)Nc1ccccc1N1CCOCC1	96	-5	7	-7	i	2
CC(Cc1ccccc1)=NNS(=O)(=O)c1ccc([N+](=O)[O-])cc1	96	-4	3	-1	i	-3
CC(=O)Nc1cccc(NC(=S)Nc2cccc3ccccc23)c1	95	-2	30*	-19	i	3
COc1cccc(O)c1CN1CCC(n2nccc2NC(=O)c2ccc3c(c2)OCO3)CC1	99	-1	12	-10	i	-4
CCCCC1=CC2=CC(=O)C(C)(OC(=O)CC)C(=O)C2=CN1c1ccccc1 (stereo unspecified)	100	16	-1	4	i	-9
O=C(NCc1nnnn1-c1ccc(F)cc1)c1ccc2ccccc2c1	98	·	-14	·	i	1
Cc1c([N+](=O)[O-])cnc(Sc2ccccc2)c1[N+](=O)[O-]	97	-5	-5	3	i	10
COc1cc(NC(=O)Nn2cnnc2)cc(OC)c1OC	97	-11	-5	-3	+	-6
CCc1ccccc1OCC(=O)NNCC(=O)Nc1cccc(C#N)c1	97	-7	-4	-9	i	-2
N#CCC(=O)Nc1ccc(C(=O)NCC(c2ccco2)N2CCCCC2)cc1 (stereo unspecified)	88	10	-152	-2	+	2
COCCOC(=O)c1c(C)oc2ccc(OCc3ccccc3)cc12	102	13	8	-1	i	-1
Cc1cc(C)c(S(=O)(=O)c2ccccc2C)c(OCCN(C)C)n1	98	-16	9	-10	i	8
CN(C)/C=C1\C=C2C(=O)c3ccccc3N2C1=O	131	-133	130	i	+	-6
CC(Nc1cccc2ccccc12)C(=O)N/N=C/c1ccccn1 (stereo unspecified)	103	6	40*	-26	i	23
CC1=Nc2ccc(C)cc2/C1=C/c1c(N)n2c(S(=O)(=O)C(C)C)nsc2nc1=O	98	4	-13	12	i	-1
O=C(c1cccs1)N1CCCC(c2nc3c(nnn3Cc3cccc(Cl)c3)c(=O)[nH]2)C1 (stereo unspecified)	95	12	-2	0	i	7
O=C1c2ccccc2C(=O)N1CCCc1cn(C[C@H]2CC[C@@H]([C@@H]3CC[C@H](Cn4cc(CCCN5C(=O)c6ccccc6C5=O)nn4)O3)O2)nn1	96	-1	14	1	i	67*
COc1cc(CN(C)C)cc(C=O)c1O	94	43	0	-2	i	-3
CN(Cc1ccccc1)c1nc2c(c(=O)n(C)c(=O)n2C)n1CCCc1ccccc1	86	1	2	-4	i	66*
O=C(NNC(=O)c1ccccc1OCc1ccccc1)c1ccccc1F	99	-5	10	10	i	-10
O=C(CN1C(=O)c2ccccc2C1=O)Nc1cccc(S(=O)(=O)Nc2ccccc2Cl)c1	106	17	33*	3	i	5
Cc1nn(Cc2c(Cl)cccc2Cl)c(Cl)c1/C=N/NC(=O)c1cccnc1	96	7	-8	-3	i	-2
SMILES	ABCB6 inh 2	Arrestin-AP2 inh	NRP1-CendR mod	ATG4B inhibitor	Myeloid diff MLP	Granule exo inh
Cc1nc(-c2ccccc2)sc1-c1nc(-c2cccnc2)ncc1S(=O)(=O)c1ccccc1	112	4	-1	-6	+	4
COc1cccc(NS(=O)(=O)c2ccc(C)c(C(=O)N3CCCCC3)c2)c1	95	-1	20*	-3	i	-2
O=C(CN1CCN(Cc2ccccc2)CC1)NCCNc1ccc([N+](=O)[O-])cn1	104	-5	9	-3	i	-4
CN(C(=O)c1ccc(NC(=O)Cc2ccc(NC(=O)C3CCN(C(=O)C4CCCCC4)CC3)cc2)cc1)C1CCCC1	96	-1	4	-12	i	1
COc1ccc2nc3cccc(OC)c3nc2c1	95	-7	31*	-9	i	0
Cc1cc(C)nc(NC(=O)/C=C/c2ccccc2Cl)n1	96	-4	-2	1	+	-8
CN1CCN(CCNC(=O)c2ccc(CS(=O)c3ccc(Br)cc3)o2)CC1 (stereo unspecified)	102	·	-18	·	i	8
CC(=O)c1ccc2noc(-c3ccc(F)cc3)c2c1	106	0	37*	-13	i	-2
O=C1C(C2=C(O)c3ccccc3C2=O)=Nc2ccccc21	424	-6	39*	-14	+	11
CC[C@@]12C(=O)N(c3ccc(C)cc3)C(=O)N1[C@H](c1cccc(C)c1)[C@@H]1C(=O)N(Cc3ccccc3)C(=O)[C@@H]12	104	1	9	-14	i	7
CN(C)C(=O)CNC(=O)CN1C(=O)NC2(CCCc3sccc32)C1=O (stereo unspecified)	100	-12	7	-9	i	-16
CCn1c(O)c(C=Nc2ccccc2)sc1=S	·	·	·	13	·	·
CC1CCC(NC(=O)CCS(=O)(=O)c2ccc3c(c2)CCN3C(=O)C2CC2)CC1 (stereo unspecified)	103	10	11	-10	+	-4
O=C(COC(=O)C1CC1)Nc1ccc(OC(F)F)cc1	96	10	46*	-8	i	0
O=[N+]([O-])c1ccc(NN=Cc2ccccc2)nc1	97	36	-4	-2	i	-4
COc1cccc(CN(C)C(=O)C(Cc2ccccc2)NC(=O)c2ccccc2)c1OC (stereo unspecified)	90	-9	-3	-10	i	5
CC(C)c1ccc(NC(=O)C2CCCCN2S(=O)(=O)c2ccccc2)cc1 (stereo unspecified)	85	26	4	-7	i	2
CCc1ccc(C2=CC(c3cc(Br)ccc3F)n3ncnc3N2)cc1 (stereo unspecified)	99	2	-2	4	+	7
O=C(c1ccc(C#Cc2ccccc2)o1)N1CCN(c2ccccn2)CC1	104	13	40*	7	i	-2
CCn1c(-c2ccc[nH]c2=O)nc2ccccc21	i	5	-3	15	+	-5
